ChEMBL document CHEMBL3596088, “Deepening the Topology of the Translocator Protein Binding Site by Novel N,N-Dialkyl-2-arylindol-3-ylglyoxylamides” (J Med Chem, 2015)

Key:
Translocator protein = Translocator protein (Rattus norvegicus, UniProt P16257); assay: Inhibition of [3H]PK11195 binding to TSPO in rat kidney mitochondrial membranes; format: cell membranes
Rattus norvegicus = species on record: Rattus norvegicus; assay: Inhibition of [3H]flumazenil binding to benzodiazepine receptor in rat cerebral cortex membranes at 10 uM incubated for 90 mins; format: cell membranes; conditions: Membrane
Method in brief: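 Crude rat cerebral cortex membrane fraction from differential centrifugation, washed to remove endogenous GABA. Incubated with 0.4 nM [3H]Ro15-1788 (flumazenil) for 90 min at 0 °C in 50 mM Tris-citrate, pH 7.4. Test compound at 10 μM; result given as percent inhibition of binding.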

Chain of Translocator protein (P16257 whole entry, looked up): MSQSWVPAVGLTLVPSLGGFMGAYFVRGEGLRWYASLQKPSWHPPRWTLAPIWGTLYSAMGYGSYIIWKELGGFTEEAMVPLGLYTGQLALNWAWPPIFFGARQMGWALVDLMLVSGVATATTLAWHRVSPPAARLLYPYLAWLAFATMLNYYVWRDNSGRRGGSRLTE

| SMILES | Ki (Translocator protein) [nM] | inhibition (Rattus norvegicus) [%] |
| --- | --- | --- |
| CCCCCN(C)C(=O)C(=O)c1c(-c2ccc3ccccc3c2)[nH]c2ccccc12 | 0.37 | 0 |
| CCCCCCN(CCCCCC)C(=O)C(=O)c1c(-c2ccc(O)cc2)[nH]c2ccccc12 | 6.3 | 0 |
| CCCN(CCC)C(=O)C(=O)c1c(-c2ccsc2)[nH]c2ccccc12 | 1.2 | 0 |
| CCCCN(CCCC)C(=O)C(=O)c1c(-c2ccc(-c3ccccc3)cc2)[nH]c2ccccc12 | 5.5 | 0 |
| CCCCCCN(CCCCCC)C(=O)C(=O)c1c(-c2ccc(C(=O)OC)cc2)[nH]c2ccccc12 | 3.3 | 0 |
| CCC(C)N(C)C(=O)c1cc2ccccc2c(-c2ccccc2Cl)n1 (configuration not stated) | – | 0 |
| CCCCN(CCCC)C(=O)C(=O)c1c(-c2ccsc2)[nH]c2ccccc12 | 2.8 | 0 |
| CCCCN(CCCC)C(=O)C(=O)c1c(-c2ccc(C(=O)O)cc2)[nH]c2ccccc12 | 406 | 0 |
| CCCCN(CC)C(=O)C(=O)c1c(-c2ccc3ccccc3c2)[nH]c2ccccc12 | 0.51 | 0 |
| CCCCN(CCCC)C(=O)C(=O)c1c(-c2ccc(OC)cc2)[nH]c2ccccc12 | 20.3 | 0 |
| CCCCCCN(CCCCCC)C(=O)C(=O)c1c(-c2ccsc2)[nH]c2ccccc12 | 0.89 | 0 |
| CCCCCCN(CCCCCC)C(=O)C(=O)c1c(-c2ccc(OC)cc2)[nH]c2ccccc12 | 4 | 0 |
| CCCCN(CCCC)C(=O)C(=O)c1c(-c2ccc(N)cc2)[nH]c2ccccc12 | 133 | 0 |
| CCCCN(C)C(=O)C(=O)c1c(-c2ccc3ccccc3c2)[nH]c2ccccc12 | 0.56 | 0 |
| CN1C(=O)CN=C(c2ccc(Cl)cc2)c2cc(Cl)ccc21 | – | 0 |
| CCN(Cc1ccccc1)C(=O)C(=O)c1c(-c2ccc3ccccc3c2)[nH]c2ccccc12 | 0.51 | 0 |
| CCCN(CCC)C(=O)C(=O)c1c(-c2ccc(O)cc2)[nH]c2ccccc12 | 16.1 | 0 |
| CCCCN(CCCC)C(=O)C(=O)c1c(-c2ccc(C(=O)OC)cc2)[nH]c2ccccc12 | 2.7 | 0 |
| CCCCCCN(CCCCCC)C(=O)C(=O)c1c(-c2ccc3ccccc3c2)[nH]c2ccccc12 | 0.52 | 0 |
| CCCCCCN(CCCCCC)C(=O)C(=O)c1c(-c2ccc(N)cc2)[nH]c2ccccc12 | 4.2 | 0 |
| CCCCN(CCCC)C(=O)C(=O)c1c(-c2ccc3ccccc3c2)[nH]c2ccccc12 | 0.54 | 0 |
| CCCN(CCC)C(=O)C(=O)c1c(-c2ccc(C(=O)O)cc2)[nH]c2ccccc12 | 343 | 0 |
| CCCN(CCC)C(=O)C(=O)c1c(-c2ccc3ccccc3c2)[nH]c2ccccc12 | – | 0 |
| CCCN(CCC)C(=O)C(=O)c1c(-c2ccc(-c3ccccc3)cc2)[nH]c2ccccc12 | 0.53 | 0 |
| CCCN(CCC)C(=O)C(=O)c1c(-c2ccc(N)cc2)[nH]c2ccccc12 | 44.4 | 0 |
| CCCCCCN(CCCCCC)C(=O)C(=O)c1c(-c2ccc(-c3ccccc3)cc2)[nH]c2ccccc12 | 1.8 | 0 |
| CCCN(CCC)C(=O)C(=O)c1c(-c2ccc(OC)cc2)[nH]c2ccccc12 | 5.8 | 0 |
| CCCN(CCC)C(=O)C(=O)c1c(-c2ccc(C(=O)OC)cc2)[nH]c2ccccc12 | 3.1 | 0 |
| CCCCCCN(CCCCCC)C(=O)C(=O)c1c(-c2ccc(C(=O)O)cc2)[nH]c2ccccc12 | 184 | 0 |
| CCCCN(CCCC)C(=O)C(=O)c1c(-c2ccc(O)cc2)[nH]c2ccccc12 | 25.7 | 0 |
